Screening data from PubChem BioAssay.
Only some compounds are listed: those with a hit (about 2.3% of all), similar ones and a draw of the others.
TRPC4 act: opens the mouse TRPC4 cation channel | 310,000 compounds, 0.49% hits | Q9QUQ5 | B-score at 10 µM | HEK293 TRPC4beta/mu-opioid, Fluo4 calcium fluorescence; stronger effect = higher value;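 active means B-score above 5 SD of library B-scores, and initial fluorescence ratio not above library mean plus 5 SD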;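 further: positive B-score marks a calcium rise read as TRPC4 activation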
Target sequence (Q9QUQ5 whole entry, looked up): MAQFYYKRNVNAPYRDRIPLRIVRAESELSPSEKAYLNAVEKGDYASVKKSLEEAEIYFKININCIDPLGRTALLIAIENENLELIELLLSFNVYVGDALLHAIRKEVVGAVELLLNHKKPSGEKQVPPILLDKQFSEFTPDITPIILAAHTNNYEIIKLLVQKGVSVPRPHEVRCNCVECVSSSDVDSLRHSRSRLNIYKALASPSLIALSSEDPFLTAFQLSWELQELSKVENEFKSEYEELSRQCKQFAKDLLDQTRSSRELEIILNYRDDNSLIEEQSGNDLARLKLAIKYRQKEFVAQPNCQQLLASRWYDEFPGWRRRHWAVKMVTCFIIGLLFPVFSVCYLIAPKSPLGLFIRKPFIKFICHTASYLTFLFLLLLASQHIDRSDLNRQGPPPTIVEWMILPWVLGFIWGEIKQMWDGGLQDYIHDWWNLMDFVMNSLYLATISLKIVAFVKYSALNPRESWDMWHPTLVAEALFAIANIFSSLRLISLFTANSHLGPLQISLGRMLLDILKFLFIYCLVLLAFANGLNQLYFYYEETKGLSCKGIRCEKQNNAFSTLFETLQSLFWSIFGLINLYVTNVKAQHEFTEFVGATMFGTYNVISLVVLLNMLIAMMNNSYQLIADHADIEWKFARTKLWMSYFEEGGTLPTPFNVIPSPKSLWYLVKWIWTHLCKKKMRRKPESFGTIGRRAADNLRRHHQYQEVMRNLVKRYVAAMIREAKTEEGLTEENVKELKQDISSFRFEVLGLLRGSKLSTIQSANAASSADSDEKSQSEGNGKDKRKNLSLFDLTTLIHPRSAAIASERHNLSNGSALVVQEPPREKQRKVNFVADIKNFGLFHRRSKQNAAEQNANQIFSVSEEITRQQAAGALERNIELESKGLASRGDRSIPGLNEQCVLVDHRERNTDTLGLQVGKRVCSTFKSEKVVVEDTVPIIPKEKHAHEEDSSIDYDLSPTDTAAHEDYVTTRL
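System: HEK293 cells stably co-expressing mouse TRPC4beta and mu-opioid receptor; Schedule: Fluo4 dye loading 45 min at room temperature, 110 s recording; Detection: Fluo4 fluorescence, kinetic; Evaluation: B-scored integrated calcium fluorescence ratio; Controls: buffer (low) and maximal DAMGO (high).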
TRPC4 potent: allosteric potentiators of mouse TRPC4 channel | Q9QUQ5 | HEK293 TRPC4beta/mu-opioid, DAMGO EC20, Fluo-4 Ca2+ flux; stronger effect = higher value | B-score at 10 µM | 310,000 compounds, 0.42% hits | AID 2227;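 active means B-score of calcium response area above 5 SD of library B-scores, with initial fluorescence ratio within 5 SD of library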;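 further: B-score of integrated fluorescence ratio over time as area under calcium response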
TRPC6 inhibitor: mouse TRPC6 channel inhibition; Q61143; B-score at 10 µM; AID 2553; HEK293-TRPC6, membrane potential dye, ACh-evoked depolarization; stronger effect = lower value; 310,000 compounds, 1.1% hits;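 active means B-score under library mean minus 3 SD, initial fluorescence not abnormally high, positive integrated signal ratio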;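 further: B-score derived from integrated fluorescence ratio over the kinetic read; more negative B-score means stronger inhibition of depolarization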
TRPC4 block: TRPC4 (mouse) channel inhibition; B-score at 10 µM; Q9QUQ5; 300,000 compounds, 0.39% hits; HEK293 TRPC4beta/mu-opioid, DAMGO-evoked Fluo4 calcium flux; stronger effect = lower value;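 active means B-score over 3 SD under the library average, no early fluorescence shift, positive overall ratio signal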
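System: stable TRPC4beta/mu-opioid receptor HEK293 cells; Dosing: single-point compound dosing; Measured by: Fluo4 Ca2+ flux fluorescence; Read-out basis: per-well B score of integrated baseline-normalized Fluo4 ratio.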
TRPC6 act: activates the mouse TRPC6 cation channel. Q61143. HEK293-TRPC6 membrane potential dye fluorescence; stronger effect = higher value. B-score at 10 µM. 310,000 compounds, 0.13% hits. AID 2550;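 active means B-score of the integrated fluorescence ratio above library mean plus 3 SD, and starting fluorescence ratio within library mean plus 5 SD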;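 further: higher score means more depolarization so channel activation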
* hit, by the source's call; i = inactive.

SMILES | TRPC4 act | TRPC4 potent | TRPC6 inhibitor | TRPC4 block | TRPC6 act
Cc1ccc(C(C)(C)C)cc1S(=O)(=O)Nc1nc2ccccc2nc1Cl | i | i | i | -6* | i
O=C(COc1ccc(Br)cc1)N1CCN(S(=O)(=O)/C=C/c2ccccc2)CC1 | i | 11* | i | i | i
Fc1ccc(Nc2ncnc3sc4c(c23)CCC4)cc1F | i | i | i | i | i
O=C(C[n+]1cc(-c2ccccc2)n2c1CCC2)c1cccs1 | i | i | i | i | i
COc1ccc(Cl)cc1NC(=O)CNCC(c1ccccc1)N(C)C (stereo unspecified) | 49* | i | i | -7* | i
CCc1noc(C)c1C(=O)N(Cc1ccccc1)c1c(N)n(CCOC)c(=O)[nH]c1=O | i | i | i | i | i
CCCCn1c(CN2CCN(c3cccc(Cl)c3)CC2)nc2c1c(=O)n(C)c(=O)n2C | i | i | i | i | i
Cc1cc(=O)oc2c(C)c(OCC(=O)NC3CCN(Cc4ccccc4)CC3)ccc12 | i | i | i | i | i
O=c1cc(CN2CCN(c3ccccc3)CC2)nc2scc(-c3ccccc3)n12 | i | i | i | i | i
CC1=NN(C(=O)CSCc2ccccc2)C(O)(c2ccc(Cl)cc2)C1 (stereo unspecified) | i | i | i | i | i
Cc1cccc(C2(c3cccc(C)c3)CC2C(=O)Nc2ccc([N+](=O)[O-])cc2O)c1 (stereo unspecified) | i | i | i | i | i
Cc1ccccc1N1CC(O)(c2ccccc2)[N+]2=C1SCC2 (stereo unspecified) | 83* | i | i | i | i
O=S(=O)(Nc1cccc(-n2cnnn2)c1)c1cc(Br)ccc1Br | i | i | i | i | i
CCn1nc([N+](=O)[O-])c(C(C#N)c2nc3ccccc3n2C)c(Cl)c1=O (stereo unspecified) | i | i | i | i | i
NC(=O)c1nsc(C(=O)N(Cc2ccccc2F)C(C(=O)NCC2CCCO2)c2ccc(F)cc2)c1N (stereo unspecified) | i | i | i | -8* | i
CN(C)C(CNC(=S)Nc1ccc(Cl)cc1)c1cccnc1 (stereo unspecified) | 86* | i | i | i | i
O=C(c1ccc(Cl)c(F)c1F)N1CCCC1 | i | i | i | i | i
CCc1nc2cccnc2n1-c1ccc(CC(=O)O)cc1 | i | i | i | i | i
Cc1ccc(OCC(=O)NNC(=S)NC(=O)C(C)(C)C)c(Br)c1 | 235* | i | i | i | i
CCc1c(C(=O)N2CCCN(C)CC2)csc1C | i | i | i | -6* | i
Cc1ccc(C(=O)NC(=S)NNC(=O)COc2ccccc2C)cc1 | 54* | i | i | i | i
Cc1n[nH]c(C)c1CCCCOc1ccccc1 | i | i | i | -7* | i
CCN1C(=O)c2cccc3c(NC(=O)c4ccc(OC)c(OC)c4)ccc1c23 | i | i | i | i | i
CCC(C)NCCOCCOc1ccccc1-c1ccccc1 (stereo unspecified) | i | i | i | -7* | i
CN(C)CCCn1c(=O)n(Cc2ccco2)c(=O)c2c3c(sc21)CCCCC3 | i | i | i | i | i
SMILES | TRPC4 act | TRPC4 potent | TRPC6 inhibitor | TRPC4 block | TRPC6 act
COc1ccc(CCC(=O)NC2CCCc3ccccc32)cc1OC (stereo unspecified) | i | i | i | i | i
CN1CCN(Cc2cccc(Oc3ccc(Cl)cc3)c2)CC1 | i | 19* | i | i | i
CCN1CCN(C(=O)Cn2nc(-c3ccc(Cl)cc3)ccc2=O)CC1 | i | i | i | i | i
Cc1cc(C)nc(/N=C(\N)Nc2ccc(OCCC(C)C)cc2)n1 | 51* | i | i | i | i
Clc1ccc(OCCN2CCCCC2)cc1Cl | i | 26* | i | i | i
CCCCCC(=O)Nc1cccc(C2=NOC3(C2)C[C@@H](C(N)=O)N(C(=O)c2ccc(Cl)cc2)C3)c1 (stereo partly specified) | i | i | i | i | i
Cc1cnc(C(=O)Nc2cc(S(=O)(=O)N3CCOCC3)ccc2N2CCN(C)CC2)cn1 | i | 11* | i | i | i
O=C(NCCCN1CCOCC1)C(C(=O)c1ccccc1)n1ccccc1=O (stereo unspecified) | i | i | i | i | i
S=C1CCC(c2ccc(Br)cc2)=NN1c1ccccc1 | i | i | i | i | i
Cc1ncsc1CCC(=O)N1CCCC(C(=O)c2ccc3c(c2)OCO3)C1 (stereo unspecified) | i | i | i | i | i
CC(=O)c1ccc(N2CCN(C(=O)/C=C/c3ccc(S(=O)(=O)N4CCOCC4)cc3)CC2)cc1 | i | i | i | i | i
COc1ccccc1N1CCN(C(=O)c2ccc3c(c2)NC(=O)C(CSCc2ccccc2C)N3)CC1 (stereo unspecified) | i | i | -8.8* | i | i
CCn1c(=O)c(C(=O)NNC(=O)c2ccccc2F)c(O)c2ccccc21 | 114* | i | i | i | i
COc1ccc(OC2CCN(S(=O)(=O)c3ccccc3)CC2)cc1 | i | 13* | i | i | i
CN(C)c1ccc(CNCCC(Cc2ccccc2)c2ccco2)cc1 (stereo unspecified) | 46* | i | i | i | i
Cc1cc(/C=C2/C(=N)N3C(=NC2=O)SN=C3S(C)(=O)=O)c(C)n1-c1ccccc1F | i | i | i | -6* | i
Cc1cc(Cl)c2oc(C(=O)N(C)Cc3cc(C)[nH]n3)c(C)c2c1 | i | i | i | i | i
CC(Oc1ccc(Cl)cc1)C(=O)N/N=C/c1ccsc1 (stereo unspecified) | i | i | i | i | i
CCCn1c(=N)n(CC(=O)c2ccc([N+](=O)[O-])cc2)c2ccccc21 | i | i | i | i | i
COc1ccc(C(=O)N[C@H](C(=O)NCC2CCCCC2)C(C)C)cc1 | i | i | i | i | i
O=C(N/N=C\c1ccc[nH]1)C1COc2ccccc2O1 (stereo unspecified) | 51* | i | i | i | i
O=C(Nc1ccc(F)c(F)c1)C1=COCCO1 | i | i | i | i | i
